ChEMBL document CHEMBL3352099, “Anti-osteoporotic and antioxidant activities of chemical constituents of the aerial parts of Ducrosia ismaelis” (Bioorg Med Chem Lett, 2014)

Key:
[1] = Antioxidant activity assessed as AAPH-induced peroxyl radical scavenging activity by oxygen radical absorbance assay; format: physicochemical
Method in brief: (§1)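 Peroxyl radical scavenging measured by ORAC, a hydrogen atom transfer assay. Compounds tested at 1-10 µM. Values expressed as µM Trolox equivalents (TE).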

[2] = Antioxidant activity assessed as AAPH-induced peroxyl radical scavenging activity at 10 uM by oxygen radical absorbance assay relative to trolox; format: physicochemical; method in brief: as §1
RAW264.7 [3] = assay: Antiosteoporotic activity in mouse RAW264.7 cells assessed as inhibition of RANKL-induced osteoclast formation at 10 uM after 5 days by TRAP assay relative to untreated control; format: functional; set-up: scale not given: the % may be the effect or the level left
Method in brief: (§2)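 RAW 264.7 pre-osteoclast cells induced to form osteoclasts with RANKL. Compounds tested at concentrations up to 10 µM. TRAP activity is expressed as percent of the untreated control, as mean ± SD with n = 3. The untreated control (C) and the RANKL-treated control (TC) are both included.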

RAW264.7 [4] = assay: Antiosteoporotic activity in mouse RAW264.7 cells assessed as inhibition of RANKL-induced osteoclast formation after 5 days by TRAP assay relative to untreated control; format: functional, cell-based; method in brief: as §2
[5] = Antioxidant activity assessed as reduction of Cu2+ to Cu+ at 10 uM by reduction assay relative to trolox; format: physicochemical
Method in brief: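 Single electron transfer reducing-capacity assay measuring reduction of Cu2+ ions. Compounds tested at up to 10.0 µM. Values expressed as µM Trolox equivalents, as mean ± SD of three measurements.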

For `O=c1c(-c2ccc(O)cc2)coc2cc(O[C@@H]3O[C@H](CO)[C@@H](O)[C@H](O)[C@H]3O)ccc12` [DAIDZIN], the Activity [1] was “Dose-dependent effect” and the Ratio [2] was > 20.

In the case of `OC[C@H]1O[C@@H](Oc2ccc3c(c2)OC[C@@]2(O)c4ccc(O)cc4O[C@@H]32)[C@H](O)[C@@H](O)[C@@H]1O`, the Activity [1] is reported as “Dose-dependent effect” and the Ratio [2] is reported as > 20.

In the case of `COc1cc([C@H]2OC[C@H]3[C@@H]2CO[C@@H]3c2cc(OC)c(O[C@@H]3O[C@H](CO)[C@@H](O)[C@H](O)[C@H]3O)c(OC)c2)cc(OC)c1O[C@@H]1O[C@H](CO)[C@@H](O)[C@H](O)[C@H]1O` [LIRIODENDRIN], the Activity [1] is reported as “Dose-dependent effect”, the Activity (RAW264.7 [3]) is reported as 106.05% and the Activity (RAW264.7 [4]) is reported as “Dose-dependent effect”.

In the case of `O=c1c(-c2ccc(O)cc2)coc2cc(O[C@@H]3O[C@H](CO)[C@@H](O)[C@H](O)[C@H]3O)cc(O)c12` [GENISTIN], the Activity [1] is reported as “Dose-dependent effect” and the Ratio [2] is reported as 26.55.

For `COC(=O)/C=C\c1ccc(O)c(CC=C(C)C)c1`, the Activity [1] was “Dose-dependent effect”, the Activity (RAW264.7 [3]) was 85.05% and the Activity (RAW264.7 [4]) was “Dose-dependent effect”.

In the case of `CC(C)=CCc1c(O)ccc(C(=O)/C=C/c2ccc(O)cc2)c1O` [ISOBAVACHALCONE], the Activity [1] is reported as “Dose-dependent effect” and the Ratio [2] is reported as > 20.

In the case of `CC1=CC(=O)CC(C)(C)[C@H]1CC[C@@H](C)O[C@@H]1O[C@H](CO)[C@@H](O)[C@H](O)[C@H]1O`, the Activity [1] is reported as “Dose-dependent effect”.

In the case of `COc1cc([C@H]2OC[C@H]3[C@@H]2CO[C@@H]3c2cc(OC)c(OC)c(OC)c2)cc(OC)c1O`, the Activity [1] is reported as “Dose-dependent effect” and the Ratio [5] is reported as 23.44.

In the case of `COc1cc([C@H]2OC[C@H]3[C@@H]2CO[C@@H]3c2ccc(O[C@@H]3O[C@H](CO)[C@@H](O)[C@H](O)[C@H]3O)c(OC)c2)ccc1O`, the Activity [1] is reported as “Dose-dependent effect”.

For `COc1cc(/C=C/CO)ccc1O[C@@H]1O[C@H](CO)[C@@H](O)[C@H](O)[C@H]1O` [CONIFERIN], the Activity [1] was “Dose-dependent effect”.

In the case of `C=CCc1ccc(O[C@@H]2O[C@H](CO)[C@@H](O)[C@H](O)[C@H]2O)c(OC)c1` [CITRUSIN C], the Activity [1] is reported as “Dose-dependent effect”, the Activity (RAW264.7 [3]) is reported as 100.93% and the Activity (RAW264.7 [4]) is reported as “Dose-dependent effect”.

For `O=C(c1ccc(O)cc1O[C@@H]1O[C@H](CO)[C@@H](O)[C@H](O)[C@H]1O)[C@H](O)Cc1ccc(O)cc1`, the Activity [1] was “Dose-dependent effect”.

For `O=c1oc2cc(O)ccc2c2oc3cc(O)ccc3c12` [COUMESTROL], the Activity [1] was “Dose-dependent effect”.

In the case of `O=c1c(-c2ccc(O[C@@H]3O[C@H](CO)[C@@H](O)[C@H](O)[C@H]3O)cc2)coc2cc(O)ccc12`, the Activity [1] is reported as “Dose-dependent effect”, the Activity (RAW264.7 [3]) is reported as 104.77% and the Activity (RAW264.7 [4]) is reported as “Dose-dependent effect”. For the same compound, the Ratio [2] was > 20.

In the case of `COc1cc(O)c2c(=O)c(-c3ccc(O[C@@H]4O[C@H](CO)[C@@H](O)[C@H](O)[C@H]4O)cc3)coc2c1`, the Activity [1] is reported as “Dose-dependent effect”.
